ChEMBL document CHEMBL3853340, “Dihydropyrimidinones and -thiones with improved activity against human polyomavirus family members” (Bioorg Med Chem Lett, 2016)

Legend:
[1] = molecular target: Large T antigen (Simian virus 40) (UniProt P03070); experiment: Inhibition of ATPase activity of SV40 T antigen expressed in baculovirus at 10 uM by antibody affinity chromatography relative to control; conditions: Betapolyomavirus macacae
Outline: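 Purified T antigen ATPase activity measured with test agent at a final concentration of 10 μM. Activity was normalized to reactions with no compound but an equal amount of DMSO. Values are the means of three independent experiments.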

[2] = Cytotoxicity against human RMS13 cells assessed as cell growth inhibition after 24 hrs by cell titer-glo assay; assay type: toxicity, cell-based
Outline: (§1)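 Growth of MCF7 breast cancer cells and RMS13 rhabdomyosarcoma cells measured in the presence of compound. Values are the means ± SD of 2 independent experiments, each run in triplicate.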

[3] = system: Homo sapiens; experiment: Inhibition of human Hsp70 expressed in Escherichia coli BL21(DE3) assessed as suppression of Hdj2-activated ATPase activity at 100 uM dosed 15 mins after Hsp70 and Hdj2 pre-incubation and measured after 60 mins by TLC based steady state ATPase assay relative to control
Outline: (§2)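 Hsp70 ATPase activity measured with Hdj2 (Hsp40) at a 1:0.5 Hsp70:Hsp40 molar ratio. Activity was normalized to DMSO-matched reactions lacking compound. Values are the means of three independent experiments.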

[4] = Cytotoxicity against JC polyomavirus MAD-4 infected grivet COS7 cells assessed as reduction in cell viability after 7 days by cell titer-glo assay; assay type: toxicity, cell-based; conditions: chlorocebus aethiops, cos-7, 168 h
Outline: (§3)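 JC virus replication and viability measured in COS7 green monkey kidney cells. EC50 is the concentration giving 50% activity. CC50 is the concentration killing 50% of viable cells. Values come from two independent experiments.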

[5] = Cytotoxicity against BK polyomavirus Gardner infected-human HFF cells assessed as reduction in cell viability after 7 days by cell titer-glo assay; assay type: toxicity, cell-based; conditions: for CC50 at 168 h: HFF cells infected with BK polyomavirus Gardner; for CC50: hff, 168 h
Outline: (§4)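 BK virus replication and viability measured in human foreskin fibroblasts. EC50 is the concentration giving 50% activity. CC50 is the concentration killing 50% of viable cells. Values come from two independent experiments.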

[6] = system: JC polyomavirus; experiment: Antiviral activity against JC polyomavirus MAD-4 infected in grivet COS7 cells assessed as reduction in DNA copy number after 7 days by PCR analysis; assay type: functional, cell-based; conditions: MAD-4, COS-7, 168 h; outline: as §3
[7] = Specificity index, ratio of CC50 for grivet COS7 cells to EC50 for JC polyomavirus MAD-4 infected in grivet COS7 cells; parameters: species or system COS-7
[8] = system: BK polyomavirus; experiment: Antiviral activity against BK polyomavirus Gardner infected in human HFF cells assessed as reduction in DNA copy number after 7 days by PCR analysis; assay type: functional, cell-based; conditions: Betapolyomavirus hominis, 168 h; outline: as §4
[9] = Cytotoxicity against human MCF7 cells assessed as cell growth inhibition after 48 hrs by cell titer-glo assay; assay type: toxicity, cell-based; outline: as §1
[10] = species on record: Homo sapiens; experiment: Inhibition of human Hsp70 expressed in Escherichia coli BL21(DE3) assessed as suppression of ATPase activity at 100 uM after 60 mins by TLC based steady state ATPase assay relative to control
Outline: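 Hsp70 ATPase activity measured without cochaperone. Activity was normalized to reactions with no compound but an equal amount of DMSO. Values are the means of three independent experiments.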

[11] = system: Homo sapiens; experiment: Activation of human Hsp70 expressed in Escherichia coli BL21(DE3) assessed as stimulation of Hdj2-activated ATPase activity at 100 uM dosed 15 mins after Hsp70 and Hdj2 pre-incubation and measured after 60 mins by TLC based steady state ATPase assay relative to control; outline: as §2
[12] = Distribution coefficient, logD of the compound; assay type: physicochemical; conditions: octanol/water
[13] = Partition coefficient, logP of the compound; assay type: physicochemical; conditions: octanol/water

Chain of Large T antigen (Simian virus 40) (P03070 whole entry): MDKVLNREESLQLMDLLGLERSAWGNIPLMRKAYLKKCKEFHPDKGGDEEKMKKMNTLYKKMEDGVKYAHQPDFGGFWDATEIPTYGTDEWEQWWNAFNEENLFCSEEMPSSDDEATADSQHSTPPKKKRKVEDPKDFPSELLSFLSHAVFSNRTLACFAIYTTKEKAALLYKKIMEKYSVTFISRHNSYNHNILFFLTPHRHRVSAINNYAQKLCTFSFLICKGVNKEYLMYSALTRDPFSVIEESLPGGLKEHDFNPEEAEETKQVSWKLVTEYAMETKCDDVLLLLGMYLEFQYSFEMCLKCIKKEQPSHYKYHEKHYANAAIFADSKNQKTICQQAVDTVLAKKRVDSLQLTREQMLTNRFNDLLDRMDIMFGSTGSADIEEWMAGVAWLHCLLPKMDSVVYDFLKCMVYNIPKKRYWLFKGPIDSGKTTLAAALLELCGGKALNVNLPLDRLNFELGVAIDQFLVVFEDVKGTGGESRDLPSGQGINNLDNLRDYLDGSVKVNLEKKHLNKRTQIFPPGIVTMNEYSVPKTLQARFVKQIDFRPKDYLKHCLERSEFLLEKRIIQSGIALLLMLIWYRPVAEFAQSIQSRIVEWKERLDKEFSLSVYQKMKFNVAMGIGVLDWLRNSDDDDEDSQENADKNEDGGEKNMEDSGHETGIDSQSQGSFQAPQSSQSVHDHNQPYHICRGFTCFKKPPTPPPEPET

Row | Compound | fold change (FC) [1] | GI50 at 24 h [2] [µM] | fold change (FC) [3] | GI50 at 48 h [9] [µM] | fold change (FC) [10] | further results
1 | CC1=C(C(=O)OCc2ccccc2)C(c2ccc(-c3ccccc3)cc2)NC(=S)N1CCCCCc1nnn[nH]1 (stereo not given) | 2.1 | 110 | 1.7 | – | – | –
2 | CC1=C(C(=O)OCc2ccccc2)C(c2ccc(-c3ccccc3)cc2)NC(=S)N1CCCCCC(=O)O (stereo not given) | 1.5 | 100 | – | – | – | –
3 | CC1=C(C(=O)OCc2ccccc2)C(c2ccc(-c3ccccc3)cc2)N(CCCCCC(=O)O)C(=S)N1 (stereo not given) | 1.6 | 110 | – | – | – | –
4 | Nc1ccn(C[C@@H](CO)OCP(=O)(O)O)c(=O)n1.O.O [CIDOFOVIR] | – | – | – | – | – | CC50 [4]: 49 µM; CC50 at 168 h [5]: > 100 µM; EC50 [6]: 2 µM; Ratio CC50/EC50 [7]: 24; EC50 [8]: 1.1 µM
5 | CC1=C(C(=O)OCc2ccccc2)C(c2ccc(-c3ccccc3C)cc2)NC(=S)N1Cc1ccc(-c2nnn[nH]2)cc1 (stereo not given) | 7.7 | 68 | 3.7 | 160 | – | –
6 | CC1=C(C(=O)OCc2ccccc2)C(c2ccc(-c3ccccc3)cc2)N(Cc2ccc(-c3nnn[nH]3)cc2)C(=O)N1 (stereo not given) | 2.3 | – | 5 | – | 1.2 | –
7 | CC1=C(C(=O)OCc2ccccc2)C(c2ccc(-c3ccccc3)cc2)NC(=O)N1CCCCCc1nnn[nH]1 (stereo not given) | 1.4 | – | 1.3 | – | 1.2 | CC50 [4]: 24 µM; CC50 at 168 h [5]: > 67 µM; EC50 [6]: 3.5 µM; EC50 [8]: 3.9 µM
8 | CC1=C(C(=O)OCc2ccccc2)C(c2ccc(-c3ccccc3C)cc2)NC(=S)N1CCCCCc1nnn[nH]1 (stereo not given) | 4.7 | 100 | 2.5 | – | – | –
9 | CCCCCCN(C(=O)CCCCCN1C(=O)NC(c2ccc(-c3ccccc3)cc2)C(C(=O)OCc2ccccc2)=C1C)C(C(=O)NCCCC)c1ccc(OCC(=O)OC)c(C(=O)OC)c1 (stereo not given) | – | 13 | – | 6 | – | –
10 | CC1=C(C(=O)OCc2ccccc2)C(c2ccc(-c3ccccc3C)cc2)NC(=O)N1CCCCCc1nnn[nH]1 (stereo not given) | 2.1 | 100 | 3 | 72 | 1.4 | –
11 | CC1=C(C(=O)OCc2ccccc2)C(c2ccc(-c3ccccc3)cc2)NC(=S)N1Cc1ccc(-c2nnn[nH]2)cc1 (stereo not given) | 5.5 | 87 | 4.5 | 140 | 1.4 | –
12 | CC1=C(C(=O)OCc2ccccc2)C(c2ccc(-c3ccccc3)cc2)NC(=O)N1Cc1ccc(-c2nnn[nH]2)cc1 (stereo not given) | 2 | 96 | 5 | 160 | – | –
13 | CC1=C(C(=O)OCc2ccccc2)C(c2ccc(-c3ccccc3)cc2)NC(=O)N1CCCCCC(=O)O (stereo not given) | 1.5 | 120 | – | – | – | fold change (FC) [11]: 1.5
14 | CC1=C(C(=O)OCc2ccccc2)C(c2ccc(-c3ccccc3)cc2)N(Cc2ccc(-c3nnn[nH]3)cc2)C(=S)N1 (stereo not given) | 4.5 | 72 | 5.3 | 110 | 1.7 | CC50 [4]: 18 µM; logD [12]: 4.8; CC50 [5]: 17 µM; EC50 [6]: 0.75 µM; Ratio CC50/EC50 [7]: 23; logP [13]: 6.4; EC50 [8]: 1.8 µM
15 | CC1=C(C(=O)OCc2ccccc2)C(c2ccc(-c3ccccc3C)cc2)N(Cc2ccc(-c3nnn[nH]3)cc2)C(=S)N1 (stereo not given) | 7.5 | 62 | 4.8 | – | 1.3 | –
16 | CC1=C(C(=O)OCc2ccccc2)C(c2ccc(-c3ccccc3C)cc2)NC(=O)N1Cc1ccc(-c2nnn[nH]2)cc1 (stereo not given) | – | 73 | – | 140 | – | CC50 [4]: 21 µM; CC50 [5]: 20 µM; EC50 [6]: 4.2 µM; EC50 [8]: 1.7 µM
